Assay results as given in publication PMC11590664 (European journal of medicinal chemistry, 2023).

Legend:
[1] = tested on: HEK-293 cells; assay: Cytotoxicity / viability assay, HEK-293; assay type: cell-based; settings: Homo sapiens, HEK293, read-out: HEK-293 IC50
Summary of the method: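 HEK-293 cells were grown in medium per the provider's instructions with 100 units/mL penicillin and 100 μg/mL streptomycin, at 37 °C in 5 % CO2. Log-phase cells were seeded at 5000 per well, left 24 h, then exposed in triplicate to a range of test compound concentrations for 72 h. Resazurin was added for 4–6 h and fluorescence read. Values are relative to DMSO vehicle, with IC50 from a variable-slope normalized-response fit. Each compound was tested at least three times.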

[2] = tested on: phosphorylation of FLT3 and ERK in MOLM14 cells; assay: Western blot, MOLM14 cells; assay type: cell-based, human; settings: 2 h
Summary of the method: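 Cells kept at 37 °C under 5 % CO2. Total cell lysates separated by SDS-PAGE and transferred to nitrocellulose. Membranes probed with primary antibodies to pFLT3 Y842, total FLT3, pERK, total ERK and GAPDH, then with secondary antibodies, and imaged.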

[3] = target: KIT (Homo sapiens, UniProt P10721); assay: KINOMEscan site-directed competition binding assay, KIT; settings: 4.5 nM compound, 97 kinase panel
Summary of the method: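 Competition binding read by qPCR against DNA-tagged kinases. Streptavidin magnetic beads loaded with biotinylated ligand (30 min, RT), biotin-blocked and washed. Kinase, beads and test compound (diluted from 100x DMSO stocks) combined in 20 % SeaBlock, 0.17x PBS, 0.05 % Tween 20, 6 mM DTT; 1 h RT with shaking. […] Kinase in eluate quantified by qPCR.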

Sequence of KIT (P10721 26-976): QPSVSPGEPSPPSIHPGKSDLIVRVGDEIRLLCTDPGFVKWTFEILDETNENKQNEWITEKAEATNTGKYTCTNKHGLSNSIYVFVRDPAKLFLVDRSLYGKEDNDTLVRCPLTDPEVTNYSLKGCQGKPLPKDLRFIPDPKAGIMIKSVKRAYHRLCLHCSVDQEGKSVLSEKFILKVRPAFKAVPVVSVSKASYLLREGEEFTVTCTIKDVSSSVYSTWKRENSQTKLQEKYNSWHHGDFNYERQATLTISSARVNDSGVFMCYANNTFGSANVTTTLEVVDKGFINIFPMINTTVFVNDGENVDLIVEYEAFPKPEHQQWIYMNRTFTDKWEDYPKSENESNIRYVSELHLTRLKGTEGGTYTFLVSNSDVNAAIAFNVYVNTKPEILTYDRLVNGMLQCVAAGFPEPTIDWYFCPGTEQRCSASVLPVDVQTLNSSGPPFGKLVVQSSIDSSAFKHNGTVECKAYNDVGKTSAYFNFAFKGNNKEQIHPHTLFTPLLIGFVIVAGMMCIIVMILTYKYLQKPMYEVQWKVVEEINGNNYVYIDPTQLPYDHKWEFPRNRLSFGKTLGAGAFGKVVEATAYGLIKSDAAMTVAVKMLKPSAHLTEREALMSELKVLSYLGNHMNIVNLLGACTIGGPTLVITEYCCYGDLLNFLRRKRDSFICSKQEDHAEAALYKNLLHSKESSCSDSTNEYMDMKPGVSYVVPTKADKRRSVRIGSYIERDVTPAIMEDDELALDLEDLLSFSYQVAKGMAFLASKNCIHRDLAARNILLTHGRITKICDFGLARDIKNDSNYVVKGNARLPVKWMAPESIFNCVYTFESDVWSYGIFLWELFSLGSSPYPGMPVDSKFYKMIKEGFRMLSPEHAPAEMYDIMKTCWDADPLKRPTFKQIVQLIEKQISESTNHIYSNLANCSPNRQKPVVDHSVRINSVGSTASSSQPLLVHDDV

SMILES: COc1cc(Nc2cccc(-c3cnc4cc(-c5ccc(S(C)(=O)=O)cc5)ccn34)n2)cc(OC)c1OC [Compound 42, 6-(7-(4-(methylsulfonyl)phenyl)imidazo [1,2-a]pyridin-3-yl)-N-(3,4,5-trimethoxyphenyl)pyridin-2-amine]
- IC50 [1]: > 1000 nM

SMILES: Cn1cc(-c2ccn3c(-c4cccc(Nc5ccc(S(C)(=O)=O)cc5)n4)cnc3c2)cn1 [Compound 24, 6-(7-(1-methyl-1H-pyrazol-4-yl)imidazo [1,2-a]pyridin-3-yl)-N-(4-(methylsulfonyl)phenyl)pyridin-2-amine]
- inhibitory effects on the phosphorylation of FLT3 and ERK ([2]; 1X IC50 (4.5 nM)): noticeable signal downregulation
- inhibitory effects on the phosphorylation of FLT3 and ERK ([2]; 10X IC50): nearly complete signal downregulation
- binding affinity with KIT [3]: minimal binding affinity
- IC50 [1]: > 1000 nM

SMILES: COc1ccc(Nc2cccc(-c3cnc4cc(-c5cnn(C)c5)ccn34)n2)cc1OC [Compound 20, N-(3,4-dimethoxyphenyl)-6-(7-(1-methyl-1H-pyrazol-4-yl)imidazo [1,2-a]pyridin-3-yl)pyridin-2-amine]
- IC50 [1]: > 1000 nM
